Screening data (PubChem BioAssay)
Rows were chosen to be rich in hits. Some 2.5% of all compounds tested hit in one or more screens of this group.
PHOSPHO1 block – PHOSPHO1 (human) inhibition; Q8TCT1; recombinant PHOSPHO1, absorbance phosphatase assay; inhibition, % at 13.3 µM; actives 1.1% (n = 290,000); in the data active = inhibition above about 60%
Target sequence (Q8TCT1 whole entry, looked up): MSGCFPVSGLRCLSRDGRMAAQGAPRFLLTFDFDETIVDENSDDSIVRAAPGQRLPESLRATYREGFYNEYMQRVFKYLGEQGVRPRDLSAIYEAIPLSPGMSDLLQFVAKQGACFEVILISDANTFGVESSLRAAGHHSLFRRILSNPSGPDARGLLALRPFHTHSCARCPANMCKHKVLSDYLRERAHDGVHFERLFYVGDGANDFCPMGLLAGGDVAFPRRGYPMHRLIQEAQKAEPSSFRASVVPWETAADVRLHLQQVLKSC
PGE2 EP2 inh – EP2 receptor (human) inhibition; P43116; C6 glioma cells expressing human EP2, cAMP TR-FRET; cells stimulated with saturating PGE2; inhibition, % at 25 µM; actives 0.52% (n = 260,000);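 active = percent inhibition above 40 after rounding to a whole number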;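 also: rat C6 glioma host cells with rolipram phosphodiesterase inhibitor present; the protocol text gives 20 µM as final concentration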
Target sequence (P43116 whole entry, looked up): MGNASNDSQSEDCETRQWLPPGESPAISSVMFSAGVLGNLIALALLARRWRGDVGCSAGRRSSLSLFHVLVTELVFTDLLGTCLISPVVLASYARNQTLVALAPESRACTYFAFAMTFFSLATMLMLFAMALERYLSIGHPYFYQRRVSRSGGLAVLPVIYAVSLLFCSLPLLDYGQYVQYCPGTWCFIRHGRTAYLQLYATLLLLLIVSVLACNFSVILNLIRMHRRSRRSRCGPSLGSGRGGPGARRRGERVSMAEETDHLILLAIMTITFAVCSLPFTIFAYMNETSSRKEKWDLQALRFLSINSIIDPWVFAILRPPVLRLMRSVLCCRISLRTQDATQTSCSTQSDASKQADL
HKDC1 inh – HKDC1 (human) hexokinase inhibition | recombinant HKDC1, G6PDH/diaphorase resazurin coupled fluorescence | AID 493160 | Q2TB90 | inhibition, % at 20 µM | actives 0.16% (n = 340,000);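 active = inhibition above about 35% when tested at 20 µM, limit read from the data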
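Incubation: 90 min at room temperature in dark / Material: recombinant HKDC1 (HK5) hexokinase enzyme, produced in-house / Quantity: enzyme 5 µg/mL final / Compound: one dose of 20 µM, 1% DMSO / Reagent: glucose and ATP substrates / Buffer or medium: Tris pH 8.0 buffer with MgCl2, Tween-20, BSA, BME / Technique: resorufin fluorescence at 613 nm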
EP2 modulator – modulators of human EP2 prostaglandin E2 receptor; AID 940; EP2-expressing cells, cAMP HTRF FRET, PGE2 co-stimulation; P43116; induction, % at 25 µM; actives 0.83% (n = 260,000);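 active = compounds whose cAMP rise, as percent of the full-agonist control response, exceeds 60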;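 also: rat C6 glioma line stably carrying human EP2 under a CMV promoter; the protocol text gives 20 µM as final concentration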
PfGluPho inh – PfG6PD (Plasmodium falciparum) enzyme inhibition. PfGluPho enzyme, NADPH resazurin-diaphorase fluorescence. inhibition, % at 20 µM. actives 0.78% (n = 350,000);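 active = inhibition reaching at least a set limit at 20 µM in the primary screen, cut at about 59% in these data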
TbHK1 inh – blocks Trypanosoma brucei hexokinase 1 activity. recombinant TbHK1, G6PDH-coupled NADH A340. inhibition, % at 10 µM. AID 1430. actives 0.11% (n = 220,000);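 active = inhibition of 50% or more in the single-dose primary screen; inactive = inhibition below 50%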
Numbers stand for hits; n = inactive; x = no result given.

SMILES | PHOSPHO1 block | PGE2 EP2 inh | HKDC1 inh | EP2 modulator | PfGluPho inh | TbHK1 inh
Cc1ccc2cc(CN(CCCN3CCOCC3)C(=O)Nc3cccc(Cl)c3)c(=O)[nH]c2c1C | x | n | x | n | x | x
Cc1cc2cc3c(cc2nc1SCC(=O)c1ccccc1F)OCCO3 | x | n | x | 72 | x | x
c1ccc(CCn2nnnc2C(c2cccs2)N2CCc3ccccc3C2)cc1 (stereo not drawn) | x | n | x | n | x | x
COc1ccc(C(=O)c2sc3nc(-c4ccc(OC)cc4)ccc3c2N)cc1 | n | n | n | n | n | n
O=C(NC1CCCC1)C(c1ccccc1F)N(Cc1ccco1)C(=O)Cc1cccs1 (stereo not drawn) | x | n | x | n | x | x
COC(=O)Oc1nsnc1N1CCOCC1 | 91.7 | n | n | n | 60.8 | n
CCCc1cc(C(=O)NNC(=S)NC(C)c2ccccc2)cs1 (stereo not drawn) | 83.3 | n | n | n | n | n
Cc1ccc(/C=C2/C(=O)ON=C2c2ccccc2)o1 | n | 80.3 | n | n | n | n
COc1ccc(-c2ccc(=O)n(C[C@H](C)NC(=O)Cc3n[nH]c(=O)c4ccccc34)n2)cc1 | x | x | x | n | x | x
C=CCCCN(Cc1ccccc1)S(=O)(=O)c1ccccc1Br | n | n | n | 61 | n | n
CCOC(=O)c1sc(NC(=O)Cc2ccc(C)cc2)nc1C | 62 | n | n | n | n | n
Cc1cc(-c2ccc(Cl)cc2)c(C#N)c(N)n1 | n | 51 | n | n | n | n
CCCCC(=O)Nc1ccc2c3c(cccc13)C(=O)N2CC | n | n | n | n | n | n
Cn1c(=O)n(C)c2cc3[nH]cnc3cc21 | x | x | n | x | n | x
COc1ccc(C(=O)c2coc(-c3ccccc3C(=O)O)c2C(=O)O)cc1 | n | n | n | n | n | n
Oc1oc(-c2ccccc2)nc1C=Nc1ccccc1 | n | x | n | n | n | n
CCCCCn1c(SCCN2CCOCC2)nc2c1c(=O)[nH]c(=O)n2C | 69 | n | n | n | n | n
Cc1ccc[n+](/C(C(=S)NCc2ccco2)=C(/[O-])c2ccccc2Cl)c1 | 96.6 | n | n | n | n | n
Cc1ccccc1Nc1nnc(SCc2cc(=O)n3ccsc3n2)s1 | n | n | n | n | n | n
Cc1nnc(SCC(=O)Nc2sc3c(c2C#N)CCCCC3)n1N | 61.3 | n | n | n | n | n
CCCNC(=S)Nc1ccc(S(N)(=O)=O)cc1 | n | n | n | n | n | n
O=[N+]([O-])/C(=C\Nc1ccccc1Cl)S(=O)(=O)c1ccccc1 | 87 | n | x | n | x | n
Cc1cc(-c2cncnc2C2CCCN(CC(=O)N3CCOCC3)C2)on1 (stereo not drawn) | x | x | x | n | x | x
Cc1ccc(S(=O)(=O)N(CC(=O)Nc2sc(C)c(C)c2C(N)=O)C2CCCC2)cc1 | x | n | x | n | x | x
Cc1c(C(=O)OC(C)C(C)C[N+](C)(C)C)oc2ccccc12 (stereo not drawn) | 87 | n | n | n | n | n
SMILES | PHOSPHO1 block | PGE2 EP2 inh | HKDC1 inh | EP2 modulator | PfGluPho inh | TbHK1 inh
Cc1cc(C)cc(N(CC(=O)NCc2ccccc2Cl)S(=O)(=O)c2c(C)[nH]c(=O)[nH]c2=O)c1 | n | x | n | x | n | x
CCn1c(COc2ccc(Cl)c(C)c2)nnc1SCC(=O)OC | x | n | x | n | x | x
O=[N+]([O-])c1ccc(Cl)c(CNc2ncnc3c2ncn3[C@@H]2CCCCO2)c1 | x | 42.9 | x | n | x | x
COc1ccc(C)cc1NC(=O)N1CCCc2ccccc21 | n | n | n | 61.4 | n | n
O=C(CSc1ncc(-c2ccc(F)cc2)[nH]1)NCc1ccco1 | 74.0 | n | n | n | n | n
Cc1c(Cl)cccc1Nc1ncccc1C(=O)OCC(O)CO (stereo not drawn) | n | n | x | n | x | n
Cc1c(C(C)(C)C)c(C=S)n2ccccc12 | 93 | n | n | n | n | n
Cn1cnc([N+](=O)[O-])c1[Se]c1nc(N)nc2c1ncn2[C@H]1O[C@@H](CO)[C@H](O)[C@H]1O | x | 42.2 | x | n | x | x
Cc1cc(C(=O)CSc2nnc(Nc3ccccc3F)s2)c(C)n1CC1CCCO1 (stereo not drawn) | 94 | n | n | n | n | n
S=c1[nH]c(-c2ccccc2)cn1/N=C/c1ccc(Br)cc1 | n | n | n | n | n | n
Cc1ccc(C2(SCC(N)C(=O)O)c3ccccc3-c3ccccc32)cc1 (stereo not drawn) | x | x | n | x | n | x
CCOC(=O)C1CCN(C(=O)Nc2ccc3oc(C)nc3c2)CC1 | n | n | n | n | n | n
COc1ccc(C(=O)NNc2ccccc2)cc1OC | 77 | n | n | n | n | n
CCn1c(COc2cccc(OC)c2)nnc1SCC(=O)NCc1ccco1 | x | n | x | n | x | x
CC(C)[C@@H]1OC(=O)C=CC=CC=CC=CC=CC[C@@H](O)[C@H](C)[C@@H](O)C[C@H](O)C[C@H](O)C[C@H](O)C[C@H](O)C[C@H](O)C[C@H](O)C=C[C@@H]1C | x | 49 | x | n | x | x
CC(C)(C)NC(=O)CSc1nc2ccccc2n1-c1ccccc1 | 62 | n | n | n | n | n
COc1cccc(-c2ocnc2C(=O)Nc2ccccc2NC(=O)c2ccccn2)c1 | x | n | x | n | x | x
COc1ccc(C(C)NC(=O)C2CCN(c3ncccn3)CC2)cc1 (stereo not drawn) | x | n | x | n | x | x
Cc1c(/C(O)=C2/C(=O)C(=O)N(CCN3CCOCC3)C2c2ccccn2)cnn1-c1ccccc1 (stereo not drawn) | 60.0 | n | n | n | n | n
Cc1cc(C)n(C(=O)CNC(=O)c2ccc(C(C)(C)C)cc2)n1 | n | x | n | x | n | x
COc1cccc(CN(Cc2cccnc2)C2CC(C)(C)NC(C)(C)C2)c1O | x | n | x | n | x | x
O=C1c2ccccc2C(O)(O)[C@@]1(O)[C@]1(O)C(=O)c2ccccc2C1(O)O | x | 73 | x | n | x | x
Cc1cc(C)c(S(=O)(=O)/N=C2/C=C(Sc3ncn[nH]3)C(=O)c3ccccc32)cc1C | 69.1 | 104.4 | 63.7 | n | 109.3 | n
COc1ccc(C(=O)Oc2ccc3oc(=O)sc3c2)cc1 | 94 | n | n | n | n | n
CCOC(=O)C1=C(CSc2nc(C)cc(C)c2C#N)OC(N)=C(C#N)C1c1ccccc1 (stereo not drawn) | 91.4 | n | n | n | n | n
SMILES | PHOSPHO1 block | PGE2 EP2 inh | HKDC1 inh | EP2 modulator | PfGluPho inh | TbHK1 inh
c1ccc(-c2nc3nonc3nc2-c2ccccc2)cc1 | 67.4 | x | n | n | n | n
CCOc1cc(CCC(=O)N2CC(CN3CCOCC3)c3ccccc32)on1 (stereo not drawn) | x | n | x | n | x | x
Cc1ccc(C(=O)Nc2cc(Cl)ccc2N2CCCCC2)s1 | n | n | n | 62 | n | n
O=S(=O)(Nc1ccc2c3c(cccc13)CC2)c1ccccc1 | x | x | x | x | n | x
CC(C)n1c(=O)oc2cc(S(=O)(=O)NC3C4CCCCC43)ccc21 (stereo not drawn) | x | n | x | n | x | x
CN(C)[C@H]1C(=O)C(C(=O)NCN2CCCC2)=C(O)[C@@]2(O)C(=O)C3=C(O)c4c(O)cccc4[C@](C)(O)[C@H]3C[C@H]12 | x | 44 | x | n | x | x
C#CCOc1ccc(C2C3=C(CC(C)(C)CC3=O)NC3=C2C(=O)CC(C)(C)C3)cc1OCC | x | n | x | n | x | x
CCc1nnc(NC(=O)CCC(=O)N2CCN(S(=O)(=O)c3cc(Cl)ccc3OC)CC2)s1 | 70 | x | n | x | n | x
Cc1nc2ccccc2n1-c1ccccc1 | n | n | n | n | n | n
COc1ccccc1CNC(=O)C(=O)NCc1ccc2c(c1)OCO2 | x | n | x | n | x | x
CCOc1ccc(CC(=O)NC(C)c2nc3cccnc3n2C(C)C)cc1 (stereo not drawn) | x | x | x | n | x | x
OC1C[C@H]2CC[C@@H](C1)N2CCCN1c2ccccc2Sc2ccc(Cl)cc21 (stereo partly drawn) | x | 47 | x | n | x | x
